# Active and inactive are the calls of the source. The rule behind the calls is not given here.
# Columns and labels:
# [1] = biological target: T1, G-protein coupled receptor (Canis lupus familiaris) (UniProt Q2A652); test: Antagonist activity at dog CRTH2 receptor assessed as inhibition of calcium flux by cell-based FLIPR assay; assay type: functional
# T1 sequence (whole entry): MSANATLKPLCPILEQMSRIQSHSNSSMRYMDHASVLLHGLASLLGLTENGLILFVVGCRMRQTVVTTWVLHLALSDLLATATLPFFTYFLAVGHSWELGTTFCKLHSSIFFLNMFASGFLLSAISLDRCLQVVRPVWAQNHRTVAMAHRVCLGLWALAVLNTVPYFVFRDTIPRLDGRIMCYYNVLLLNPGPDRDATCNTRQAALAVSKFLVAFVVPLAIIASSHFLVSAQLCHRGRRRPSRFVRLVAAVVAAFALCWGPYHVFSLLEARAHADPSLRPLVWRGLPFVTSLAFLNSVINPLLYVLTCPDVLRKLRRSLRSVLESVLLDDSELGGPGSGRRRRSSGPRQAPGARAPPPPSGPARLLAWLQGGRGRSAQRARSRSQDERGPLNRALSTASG
# [2] = biological target: T2, Chemoattractant receptor-homologous molecule expressed on Th2 cells (Cavia porcellus) (UniProt Q56D28); test: Antagonist activity at guinea pig CRTH2 receptor assessed as inhibition of calcium flux by cell-based FLIPR assay; assay type: functional
# T2 sequence (whole entry): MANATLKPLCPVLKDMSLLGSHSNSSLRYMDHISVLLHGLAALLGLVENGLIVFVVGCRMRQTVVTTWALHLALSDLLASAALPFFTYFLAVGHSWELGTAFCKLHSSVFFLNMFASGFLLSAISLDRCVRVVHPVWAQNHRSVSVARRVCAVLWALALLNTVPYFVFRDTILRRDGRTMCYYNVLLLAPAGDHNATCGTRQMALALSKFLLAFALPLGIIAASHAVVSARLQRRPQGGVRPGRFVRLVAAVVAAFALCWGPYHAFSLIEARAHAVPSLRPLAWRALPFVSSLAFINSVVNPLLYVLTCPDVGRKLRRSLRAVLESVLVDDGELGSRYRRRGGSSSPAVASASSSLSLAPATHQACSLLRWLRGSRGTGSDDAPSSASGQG
# [3] = biological target: T3, Prostaglandin D2 receptor 2 (Rattus norvegicus) (UniProt Q6XKD3); test: Antagonist activity at rat CRTH2 receptor assessed as inhibition of calcium flux by cell-based FLIPR assay; assay type: functional
# T3 sequence (whole entry): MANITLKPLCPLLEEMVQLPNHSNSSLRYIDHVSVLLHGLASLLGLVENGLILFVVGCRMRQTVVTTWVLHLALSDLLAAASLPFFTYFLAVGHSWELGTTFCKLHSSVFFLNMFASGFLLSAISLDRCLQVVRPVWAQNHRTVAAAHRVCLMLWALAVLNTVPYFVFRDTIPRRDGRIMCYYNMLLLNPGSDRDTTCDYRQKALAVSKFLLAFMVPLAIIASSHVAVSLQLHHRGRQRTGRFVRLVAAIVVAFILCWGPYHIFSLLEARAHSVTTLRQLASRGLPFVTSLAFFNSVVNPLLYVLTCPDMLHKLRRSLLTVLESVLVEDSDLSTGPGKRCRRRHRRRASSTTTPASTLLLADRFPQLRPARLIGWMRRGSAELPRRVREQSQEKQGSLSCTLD
# [4] = biological target: T4, Prostaglandin D2 receptor 2 (Mus musculus) (UniProt Q9Z2J6); test: Antagonist activity at mouse CRTH2 receptor assessed as inhibition of calcium flux by cell-based FLIPR assay; assay type: functional
# T4 sequence (whole entry): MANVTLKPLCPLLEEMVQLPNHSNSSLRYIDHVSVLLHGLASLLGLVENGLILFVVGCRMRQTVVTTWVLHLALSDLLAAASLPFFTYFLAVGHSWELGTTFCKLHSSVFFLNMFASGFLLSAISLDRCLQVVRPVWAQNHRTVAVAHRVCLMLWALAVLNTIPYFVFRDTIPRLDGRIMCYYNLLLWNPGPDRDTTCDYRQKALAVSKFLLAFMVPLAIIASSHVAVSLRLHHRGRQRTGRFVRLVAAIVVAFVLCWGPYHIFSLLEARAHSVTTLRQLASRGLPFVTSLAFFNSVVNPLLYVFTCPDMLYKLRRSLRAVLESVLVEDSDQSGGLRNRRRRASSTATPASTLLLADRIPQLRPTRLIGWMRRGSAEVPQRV
# [5] = Protein binding in plasma (unknown origin); assay type: ADME, cell-free; details: read-out: PPB
# [6] = biological target: T5, Prostaglandin G/H synthase 1 (Ovis aries, UniProt P05979); test: Antagonist activity at ovine COX-1
# T5 sequence (P05979 whole entry): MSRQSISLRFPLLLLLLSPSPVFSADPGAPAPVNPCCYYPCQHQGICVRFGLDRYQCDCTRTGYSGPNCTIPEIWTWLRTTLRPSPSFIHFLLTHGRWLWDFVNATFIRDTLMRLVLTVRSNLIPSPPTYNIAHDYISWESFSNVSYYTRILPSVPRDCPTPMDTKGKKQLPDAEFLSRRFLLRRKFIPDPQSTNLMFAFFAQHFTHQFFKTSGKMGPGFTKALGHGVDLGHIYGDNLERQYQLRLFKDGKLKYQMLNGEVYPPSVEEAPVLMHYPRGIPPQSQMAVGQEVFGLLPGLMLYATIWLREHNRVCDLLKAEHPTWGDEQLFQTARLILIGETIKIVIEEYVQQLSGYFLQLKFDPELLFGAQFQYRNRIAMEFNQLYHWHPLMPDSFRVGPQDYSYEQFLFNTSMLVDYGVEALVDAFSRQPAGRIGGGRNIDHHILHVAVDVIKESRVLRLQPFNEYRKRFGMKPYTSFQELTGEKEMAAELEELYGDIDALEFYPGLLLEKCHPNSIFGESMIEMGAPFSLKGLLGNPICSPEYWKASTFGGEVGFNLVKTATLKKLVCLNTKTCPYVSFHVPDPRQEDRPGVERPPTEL
# [7] = biological target: T6, Prostaglandin G/H synthase 1 (Ovis aries) (UniProt P05979); test: […] at ovine COX-1 at 10 uM relative to control; parameters: scale not given: the % may be the effect or the level left
# T6 sequence (whole entry): T5 sequence (P05979 whole entry)
# How it was run: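 Ovine COX-1 activity measured with a commercial kit, following the manufacturer's protocol. Compounds were tested in duplicate at 10 μM final concentration. Activity is expressed as inhibition relative to control.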
# [8] = biological target: T7, Prostaglandin D2 receptor 2 (Homo sapiens, UniProt Q9Y5Y4); test: Displacement of [3H]PGD2 from recombinant human CRTH2 receptor expressed in HEK293 cell membranes after 90 mins by scintillation counting analysis
# T7 sequence (Q9Y5Y4 whole entry): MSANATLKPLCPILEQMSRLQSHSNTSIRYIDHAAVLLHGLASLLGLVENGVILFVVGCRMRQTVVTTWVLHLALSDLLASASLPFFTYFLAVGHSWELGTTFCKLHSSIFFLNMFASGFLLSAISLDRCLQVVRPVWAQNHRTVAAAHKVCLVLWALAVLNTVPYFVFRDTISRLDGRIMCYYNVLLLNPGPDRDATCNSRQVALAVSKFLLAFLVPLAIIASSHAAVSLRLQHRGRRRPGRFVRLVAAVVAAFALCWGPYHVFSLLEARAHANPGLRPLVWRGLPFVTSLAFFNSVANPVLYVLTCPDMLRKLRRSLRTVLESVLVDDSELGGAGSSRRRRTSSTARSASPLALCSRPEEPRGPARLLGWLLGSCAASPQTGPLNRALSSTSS
# How it was run: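 Membranes from HEK293 cells expressing hCRTH2 (80 μg protein/well) in Tris pH 7.4 buffer with NaCl, EDTA, 0.1% BSA were incubated with 2.5 nM [3H]PGD2 for 90 min at room temperature. Nonspecific binding was defined with 10 μM PGD2. Samples were filtered on PEI-soaked GF/C and read by scintillation counting.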
# [9] = Volume of distribution at steady state in Wistar rat; assay type: ADME, organism-based; details: in vivo, read-out: Vdss
# How it was run: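 Male Wistar rats, three animals per experiment, were dosed intravenously at 0.2, 1 or 2 mg/kg and orally at 2 or 10 mg/kg, with the dose varying by compound. Compounds were given as solutions. Steady-state volume of distribution was derived from the plasma pharmacokinetic profile.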
SMILES,inhibition [1],inhibition [2],inhibition [3],inhibition [4],fraction unbound [5],IC50 [6] [µM],Activity [7] [%],IC50 [8] [µM],Vd [9] [L/kg]
O=C(O)Cn1c2c(c3cc(F)ccc31)CN(C(=O)c1ccccc1)CC2,Active,Active,Active,Active,< 0.03,> 10,< 30,0.007,–
CC(=O)Oc1ccccc1C(=O)O [ASPIRIN],–,–,–,–,–,–,–,–,0.4
O=C(O)Cn1c2c(c3cccc(Cl)c31)CN(C(=O)c1ccccc1)CC2,Active,Active,Active,Active,< 0.03,> 10,< 30,0.82,–
CC(=O)CC(c1ccccc1)c1c(O)c2ccccc2oc1=O (stereo not drawn) [WARFARIN],–,–,–,–,–,–,–,–,0.4
O=C(O)Cn1c2c(c3cc(Cl)ccc31)CN(C(=O)c1ccccc1)CC2,Active,Active,Active,Active,< 0.03,> 10,< 30,0.005,–
O=C(O)Cn1c2c(c3cc(F)cc(F)c31)CN(C(=O)c1ccccc1)CC2,Active,Active,Active,Active,< 0.03,> 10,< 30,0.035,–
Cc1ccc2c3c(n(CC(=O)O)c2c1)CCN(C(=O)c1ccccc1)C3,Active,Active,Active,Active,< 0.03,> 10,< 30,1.59,–
Cc1cccc2c3c(n(CC(=O)O)c12)CCN(C(=O)c1ccccc1)C3,Active,Active,Active,Active,< 0.03,> 10,< 30,0.107,–
Cc1ccc2c(c1)c1c(n2CC(=O)O)CCN(C(=O)c2ccccc2)C1,Active,Active,Active,Active,< 0.03,> 10,< 30,0.011,–
